A selection: hits, their analogues and other compounds. The true share with any hit is near 1.3%.
Lipid droplet – inhibitors of hepatocyte lipid droplet formation, primary screen, imaging, high-throughput imaging, BODIPY stain | AML12 mouse hepatocytes, oleate lipid droplets | inhibition, % at 6.5 µM | 240,000 tested, 0.4% active;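 active = lipid droplet intensity inhibited by at least 50%, with more than 500 cells counted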
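material = mouse AML12 hepatocyte cell line, fixed after treatment | also added = 100 µM oleic acid challenge | doses = compound at 6.5 µM only | schedule = overnight exposure | technique = Image-based BODIPY and DAPI two-channel analysis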
HCV NS3 hel inh – inhibitors of HCV NS3 helicase, primary screen, biochemical, Cy5 molecular beacon fluorescence. 290,000 tested, 0.56% active. Hepatitis C virus NS3 helicase. inhibition, % at 10.9 µM. NS3 helicase DNA unwinding. AID 1800, 2009;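 active = inhibition above the mean of all tested compounds plus 3 SD, set per campaign, cut at about 35% in these data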;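 note: 0% = DMSO wells and 100% = thioflavine S control wells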
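assay system = NS3 helicase fragment of HCV | buffer or medium = MOPS pH 6.5, MgCl2, DTT, Tween20, BSA | timing = 60 min unwinding reaction at 25 °C after ATP addition | signal = Cy5 beacon fluorescence read at start and 1 h | read-out basis = % inhibition of unwinding | control set = low DMSO, high thioflavine S at 110 µM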
TbMetRS inhib – T. brucei MetRS inhibitors, primary screen, biochemical, luminescence; inhibition, % at 11.9 µM; AID 624268, 2012; methionyl-tRNA synthetase (Trypanosoma brucei brucei); 360,000 tested, 0.4% active; purified T. brucei MetRS, ATP depletion, Kinase-Glo luminescence;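 active = inhibition above a per-plate cutoff of the control wells' mean inhibition plus 3 SD, cut at about 5.5% in these data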;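 note: 0% = DMSO wells median and 100% = median of wells with control inhibitor compound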
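Assay system: T. brucei methionyl-tRNA synthetase, purified | Medium: HEPES buffer with MgCl2, KCl, DTT, spermine, BSA, pyrophosphatase | Compound: 11.9 µM single point | Incubation: 15 min enzyme-compound preincubation, 2 h reaction, 10 min detection, 25 °C | Measured by: Kinase-Glo luciferase luminescence reporting remaining unconsumed ATP | Measure: % inhibition normalized to control-well medians | Replication: Singlicate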
HCV core dimer – inhibitors of HCV core protein dimerization, primary screen, biochemical, TR-FRET, high-throughput; 300,000 tested, 0.33% active; inhibition, % at 5 µM; AID 1899, 2009; TR-FRET GST/Flag-core106 dimerization, 1536-well;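 active = inhibition above the mean of all tested compounds plus 3 SD, set per screening campaign, cut at about 45% in these data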
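Material: Tagged HCV core106 pair (GST and Flag) | Amount: GST-core106 13.5 nM, Flag-core106 17 nM | Medium: KF-containing HEPES buffer, pH 7.45, DTT, CHAPS, BSA | Reagent: Eu donor and XL665 acceptor anti-tag antibodies | Schedule: 4 h at 22.5 °C | Technique: Time-resolved FRET, ex 340 nm, em 617 and 671 nm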
Numbers without * were called inactive; x = not tested or not shown.

SMILES	Lipid droplet	HCV NS3 hel inh	TbMetRS inhib	HCV core dimer
CSc1nc2c(c(C(F)(F)F)n1)CC(C)CC2 (stereo not drawn)	x	6.9	-0.7	-0.2
COc1ccc(NC(=O)c2cc(S(=O)(=O)N3CCc4ccccc43)cn2C)cc1OC	-5.0	-5.5	-0.5	-3.0
CCCCOc1ncnc2c1[nH]c1ccccc12	x	3.0	-0.1	4.9
Cc1ccc(-c2cc(C(F)F)n3ncc(C(=O)Nc4c(C)nn(Cc5ccccc5Cl)c4C)c3n2)cc1	x	5.5	0.2	46.3*
COc1ccc(-c2ccc3[nH]c4c(c3c2)CCN2C(=O)[C@@H]([C@H](C)O)[C@@H](N(C)C(=O)Nc3ccc(F)cc3)C[C@@H]42)cc1	x	x	-1.7	x
O=C(CSc1ccc(C(F)(F)F)cc1[N+](=O)[O-])Nc1ccccc1	x	3.7	7.6*	-5.8
O=C(N/N=C\c1ccc(-c2ccccc2[N+](=O)[O-])o1)C1COc2cc3ccccc3cc2O1 (stereo not drawn)	x	15.5	10.4*	30.3
C/C=C(/C)C(=O)Nc1cccc(C2=NOC3(C2)C[C@@H](C(N)=O)N(C(=O)[C@H]2CCC(=O)N2)C3)c1 (stereo partly drawn)	-3.0	x	-0.2	-15.8
COc1ccccc1N1CCN(C2CCCN(C(=O)CCc3cnn(C)c3)C2)CC1 (stereo not drawn)	-7.0	3.2	-0.1	12.9
Cc1cc(NC(=O)c2csc([C@@H]3O[C@H](CO)[C@H](O)[C@H](O)[C@H]3O)n2)n(C)n1	x	x	-0.2	x
COc1ccc2[nH]c(=O)c(CN(Cc3nnnn3Cc3ccco3)C3CCCCC3)cc2c1	x	42.2*	-0.6	19.1
CC(=O)c1c(C)[nH]c(C(=O)CN2C(=O)NC3(CCCCC3)C2=O)c1C	x	x	-0.5	x
C/C=C\C=C\C(=O)Nc1cccc(C2=NOC3(C2)C[C@H](C(N)=O)N(C(=O)c2ccccc2C(=O)c2ccccc2)C3)c1 (stereo partly drawn)	-67.3	x	x	49.6*
COc1cccc(OC)c1OCc1cc(C2C3CCCC=C3C(C#N)=C(N)C2(C#N)C#N)c(C)cc1C (stereo not drawn)	x	34.3	-0.8	56.3*
NC(=O)C(CC(=O)O)NC(=O)[C@@H]1CCCNc2c(I)cc([N+](=O)[O-])cc2C(=O)N[C@@H](CO)C(=O)N[C@@H](Cc2ccc(O)cc2)C(=O)N1 (stereo partly drawn)	5.2	19.8	41.0*	-4.5
c1ccc(OCc2nn3c(-c4n[nH]c5c4CCC5)nnc3s2)cc1	x	x	-1.4	46.9*
CC(C)CC(OC(=O)c1cccs1)C(=O)NCc1ccco1 (stereo not drawn)	-0.3	24.9	-0.7	49.0*
Cc1ccc(C(=O)Nc2nc(-c3ccc([N+](=O)[O-])cc3)cs2)o1	-0.1	-7.6	-0.8	51.7*
O=C(Nc1ccc2c(c1)CCC2)c1cc(S(=O)(=O)N2CCN(c3ccccc3)CC2)ccc1Cl	-0.5	-1.7	0.4	54.7*
C/C=C\C=C\C(=O)N1CC2(CC(c3cccc(NC(=O)CC)c3)=NO2)C[C@H]1C(N)=O (stereo partly drawn)	-3.0	x	-0.1	48.4*
CCC(C)c1ccccc1NC(=O)COC(=O)c1ccc2[nH]c3c(c2c1)CCCC3 (stereo not drawn)	58.9*	8.1	0.7	10.7
COc1ccc(-c2cc(-c3ccc(OC)cc3)c(C#N)c(SC)n2)cc1	-6.0	2.4	-0.1	75.1*
CCOC(=O)c1c(-c2ccco2)csc1NC(=O)COC(=O)c1cnccn1	x	x	-0.5	67.2*
Cc1cccc(C(=O)c2c(N)sc3c2CCCC3)c1	1.5	25.7	-0.7	49.0*
Cc1ccccc1NC(=O)C1C(=O)Nc2ccccc2C(=O)N1Cc1ccccc1 (stereo not drawn)	x	x	0.1	x
SMILES	Lipid droplet	HCV NS3 hel inh	TbMetRS inhib	HCV core dimer
O=C(Nc1ccc(N2CCCC2)cc1)c1cccc(-c2cc3ccccc3oc2=O)c1	0.5	-21.1	-0.5	34.8
CCOC(=O)c1oc2ccc(S(=O)(=O)n3nc(-c4ccc(OC)cc4)cc3N)cc2c1C	3.9	-1.6	0.0	47.1*
CCn1c2ccccc2c2cc(/C=N/NC(=O)c3cccc(C)c3)ccc21	x	1.4	0.0	47.9*
CCc1nc2c(sc3nc4c(cc32)COC(C)(C)C4)c(=O)n1Cc1ccccc1	x	-5.3	-0.3	3.1
CCOc1ccc(CCNC(=O)COC(=O)c2cccc(OC)c2O)cc1OCC	39.0	12.0	-0.4	1.5
O=c1cc(CSc2nnc(-c3cccs3)n2Cc2ccccc2)nc2sc3ccccc3n12	x	0.1	-0.6	59.6*
CCC(C)CN1C(=O)CN(S(C)(=O)=O)CC1(C)C(=O)NC(C)C (stereo not drawn)	x	x	-0.2	x
O=c1cc(CN2CCN(c3ccccc3)CC2)nc2scc(-c3ccccc3)n12	-20.2	13.5	-0.5	46.3*
CCOCCC(=O)Nc1nnc(CCc2ccccc2)s1	x	9.6	-0.8	x
C/C=C\C=C\C(=O)N1CC2(CC(c3cccc(NC(=O)COc4ccc(Cl)cc4)c3)=NO2)C[C@H]1C(N)=O (stereo partly drawn)	x	x	-0.3	47.0*
CCCN(CCC)C(=O)c1cc(-c2ccc3c(c2)OCO3)nc2ccccc12	-9.3	10.2	-1.2	55.9*
C/C=C/C=C\C(=O)Nc1cccc(C2=NOC3(C2)C[C@H](C(N)=O)N(C(=O)/C=C/C)C3)c1 (stereo partly drawn)	9.1	x	0.2	48.1*
CC1C(=O)N(Cc2cn(Cc3ccco3)nn2)CCS(=O)(=O)N1Cc1ccc(-c2ccccc2C(F)(F)F)cc1 (stereo not drawn)	x	x	-0.5	x
Cc1ccc(S(=O)(=O)CCc2nc3ccccc3n2CCC#N)cc1	3.5	5.4	0.1	-3.1
COc1ccc(C(=O)Nn2c(CC(C)C)nc3cc(Cl)ccc3c2=O)c(OC)c1	-34.4	-11.2	-0.2	11.6
COc1ccc(C2=NN3C(C2)c2ccccc2OC32C(=O)N(C)c3ccccc32)cc1 (stereo not drawn)	-12.5	0.6	1.0	65.2*
O=C(NCc1ccc(/C=c2\sc3n(c2=O)CCN=3)o1)C(=O)Nc1ccccc1	0.6	0.2	x	58.7*
CCOCCCNc1nc2ccccc2[nH]1	3.0	-4.1	8.2*	-17.5
Cc1ccc(-c2noc(N=O)c2NO)cc1	-9.1	-2.7	-0.8	-4.7
CCCCN1CCCCC1(C)C(=O)NCc1cccs1 (stereo not drawn)	x	x	-0.3	x
COC(CNC(=O)C(=O)Nc1cc2c3c(c1)CC(=O)N3CCC2)OC	-1.3	3.8	-0.2	3.8
Cc1cccc(NC2=Nc3ccccc3N3C2=Nc2c(c(C)nn2-c2ccccc2)C3c2ccc(O)c(O)c2)c1 (stereo not drawn)	x	8.6	1.0	46.0*
CCOc1ccc(C2c3cc(OC)c(OC)cc3CC(=O)N2c2ccccc2)cc1 (stereo not drawn)	x	-6.9	-0.6	3.1
O=C(N/N=C/c1ccc(O)c(O)c1O)/C(=C/c1ccc([N+](=O)[O-])cc1)NC(=O)c1ccccc1	-5.8	10.6	12.3*	32.5
Brc1cc(Br)c2ncnc(N3CCCCC3)c2c1	x	2.0	-0.9	60.7*

Compound activity (PubChem)
